# Screening data (PubChem BioAssay)
# In the library only some 1.6% were active in any assay of this set; here they are far more common.
# LEDGF integ inh – blockers of LEDGF/p75-dependent integrase strand transfer – biochemical, TR-FRET, high throughput, primary screen | hit rate 0.64% among 370,000 | inhibition, % at 3.7 µM | TR-FRET IN-LEDGF/p75 DNA integration, Eu/Cy5;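 active = inhibition above the screen-wide mean plus 3 SD, cut at about 13% in these data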;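 also: signal is the Cy5 over europium emission ratio at 671 and 618 nm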
# UHRF1 binding – UHRF1 methylated DNA binding inhibitors, primary screen, counter-screen for MBD2 inhibitor project, biochemical, TR-FRET, human UHRF1, single concentration; hit rate 0.75% among 370,000; UHRF1 binding to methylated oligo; E3 ubiquitin-protein ligase UHRF1 (Homo sapiens), Q96T88; AID 687016, 2013; inhibition, % at 4.4 µM; in the data active = inhibition above about 21%;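 also: UHRF1 SRA domain binding a hemimethylated CpG hairpin DNA probe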
# MBD2 DNA inh – inhibitors of MBD2 binding to methylated DNA, primary screen, biochemical, TR-FRET, DNA-binding domain, human. Methyl-CpG-binding domain protein 2 (Homo sapiens), Q9UBB5. MBD2 binding to methylated oligonucleotide. inhibition, % at 4.4 µM. hit rate 0.31% among 370,000; in the data active = inhibition above about 13%
# Target sequence (Q9UBB5 whole entry, looked up, the tested form may be a part): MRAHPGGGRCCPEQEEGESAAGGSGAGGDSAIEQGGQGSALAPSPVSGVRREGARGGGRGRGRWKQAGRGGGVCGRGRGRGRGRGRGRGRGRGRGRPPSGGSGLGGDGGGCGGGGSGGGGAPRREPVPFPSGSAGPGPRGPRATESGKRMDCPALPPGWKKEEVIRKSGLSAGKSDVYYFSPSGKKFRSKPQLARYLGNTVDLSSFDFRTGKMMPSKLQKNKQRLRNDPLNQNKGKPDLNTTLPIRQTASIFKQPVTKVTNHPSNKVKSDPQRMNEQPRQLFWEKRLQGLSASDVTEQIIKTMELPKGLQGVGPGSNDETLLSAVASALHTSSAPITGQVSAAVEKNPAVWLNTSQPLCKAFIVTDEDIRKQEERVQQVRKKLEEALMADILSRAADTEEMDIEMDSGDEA
# TDP2 absorb – human TDP2 enzyme inhibitors, primary screen, biochemical, epi absorbance, recombinant enzyme; T5PNP hydrolysis, p-nitrophenol absorbance 415 nm; inhibition, % at 12.8 µM; hit rate 0.34% among 370,000;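 active = inhibition above the mean of all tested compounds plus 3 SD, set per campaign, cut at about 25% in these data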
#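 Read-out basis: percent inhibition. System: recombinant human TDP2. Buffer or medium: Mg2+-containing Tris-HCl buffer, pH 7.5. Repeats: single replicate. Timing: reaction 2 h, 37 °C. Benchmarks: high control without enzyme, low control DMSO plus TDP2. Probe or stimulus: 5 mM T5PNP. Doses: 12.8 µM only. Measured by: epi absorbance of p-nitrophenol freed from T5PNP by hydrolysis.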
# IN multimer up – HIV-1 IN multimer formation enhancers, counter-screen for LEDGF/p75 integration inhibitor project, biochemical, TR-FRET; shares compounds with LEDGF integ inh; TR-FRET HIV-1 integrase multimerization; activation, % at 7.7 µM; hit rate 17% among 2,000; AID 1053131, 2014; in the data active = activation above about 8.9%
# TRFRET interf – TR-FRET optical interference artefacts, confirmation, artefact control for LEDGF/p75-dependent integration inhibitor project, biochemical, HIV-1 IN multimerization | shares compounds with LEDGF integ inh | TR-FRET optical interference counterscreen | inhibition, % at 7.7 µM | 2,000 tested, under 10 active;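 active = inhibition above the mean over all tested compounds plus 3 SD, which no compound reached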
# LEDGF integ conf – inhibitors of HIV-1 IN-LEDGF/p75 DNA integration, confirmation, biochemical, TR-FRET; shares compounds with LEDGF integ inh; TR-FRET LEDGF/p75-dependent HIV-1 integration; inhibition, % at 3.7 µM; hit rate 36% among 2,000; AID 1053136, 2014; in the data active = inhibition above about 14%
# A number is an active result; . = inactive; / = not tested or not shown.
SMILES,LEDGF integ inh,UHRF1 binding,MBD2 DNA inh,TDP2 absorb,IN multimer up,TRFRET interf,LEDGF integ conf
Cc1ccc(CNC(=O)O[C@H]2CC[C@@]34CCCN3C(=O)CCC[C@H]4[C@H]2C)o1,.,.,.,.,/,/,/
C=CCN(CC#Cc1ccccc1)CC1CC1,.,.,.,.,/,/,/
CC(C)C[C@H]1CN(CCCC[C@H]2CNC(=O)C(=O)N2CCc2ccccc2)C(=O)C(=O)N1CCc1ccc(O)cc1,.,.,.,.,/,/,/
N#Cc1ccc(C(=O)N(Cc2ccccc2)c2ccccc2)cc1,13.9,.,.,.,.,.,.
CCCCCc1c(O)nc(SCC(=O)NCC2CCCO2)[nH]c1=O (stereo not drawn),34,.,.,.,.,.,.
Cc1cc2c(NC(=O)Nc3ccc(C(F)(F)F)cc3)cccc2nn1,30,.,.,.,.,.,.
O=C(O)CCCCC1SCC2NC(=O)NC21 (stereo not drawn),70,.,.,.,.,.,63
Oc1ccc(/C=N/N2CCCCC2)c(O)c1O,28.2,.,.,.,.,.,24.7
COCCCNC(=O)C[C@H]1C[C@@]2(C(=O)OC)C(=C[C@H](COCc3ccccc3)O[C@@H]2C)N(Cc2ccco2)C1=O,.,.,.,.,/,/,/
CC(=O)Nc1cc(-c2cccc(C(=O)N(C)C)c2)cn2c(-c3ccccc3)cnc12,.,.,.,.,/,/,/
Cc1ccc(NC(=O)CNCC2CCCCC2)cc1S(=O)(=O)N(C)C,32,.,.,.,.,.,.
CCNc1ccc(Br)cc(C(=O)/C=C/c2ccc3c(c2)OCO3)c1=O,23,.,.,.,.,.,41
O=C1C[C@@H](O)[C@H](O)c2cccc(O)c21,18,.,.,.,.,.,.
Nc1nc2c(ncn2[C@@H]2O[C@H](C(=O)N[C@H](Cc3ccccc3)C(=O)NC3CCCCC3)[C@@H](O)[C@H]2O)c(=O)[nH]1,.,.,.,.,/,/,/
Cc1cc(-c2nnc(CCC(=O)NCC(C)c3ccccc3)o2)no1 (stereo not drawn),.,.,.,.,/,/,/
CN(CCc1ccccn1)C(=O)[C@@H](Cc1ccccc1)NC(=O)[C@H]1O[C@@H](n2ccc(=O)[nH]c2=O)[C@H](O)[C@@H]1O,.,.,.,.,/,/,/
CCCCNC(=O)C1(C(=O)c2ccc(OC)cc2)CC(C(=O)OCC)=NO1 (stereo not drawn),.,.,.,.,/,/,/
O=C(Cc1ccccc1)N1CCC(Oc2cccnc2)CC1,.,.,.,.,/,/,/
Cc1ccc(C(=O)CSc2nnc(-c3ccccn3)n2-c2ccccc2)cc1,.,.,.,.,/,/,/
CC(=O)Nc1cc(C(F)(F)F)ccc1Oc1cccc(Br)c1,16,.,.,.,.,.,.
CC(C)(C)NC(=O)C(c1cccnc1)N(C(=O)c1cccs1)c1ccc(C(C)(C)C)cc1 (stereo not drawn),.,.,.,.,/,/,/
O=C(NC(Cc1ccccc1)C(=O)O)/C(=C/c1ccc(Cl)cc1)NC(=O)c1ccccc1 (stereo not drawn),20,.,.,.,.,.,15
CSC1=N/C(=C\c2ccc(C)o2)C(=O)S1,14,.,.,.,.,.,.
Cc1ccc(C)c(OCCC(=O)OCC(=O)c2c(N)n(C)c(=O)n(C)c2=O)c1,24,.,.,.,.,.,.
COc1cccc(N(C)C(=O)[C@@H](C2CC2)[C@@H](O)c2ccc(C(C)=O)cc2)c1,.,.,.,.,/,/,/
SMILES,LEDGF integ inh,UHRF1 binding,MBD2 DNA inh,TDP2 absorb,IN multimer up,TRFRET interf,LEDGF integ conf
O=C(NC(=S)Nc1cccc([N+](=O)[O-])c1)C1CCCC1,88,.,.,.,.,.,.
Oc1ccc(/C=N/N2CCOCC2)c(O)c1O,52.0,.,.,.,.,.,17.8
Cc1[nH]n(-c2ccccc2)c(=O)c1C(=O)c1ccc([N+](=O)[O-])cc1,.,.,.,.,/,/,/
CCCCCC1NC(=O)NC1CCCCCC(=O)O (stereo not drawn),.,.,.,.,/,/,/
COC(=O)c1cc2c(c3c4cc(F)ccc4n(C(=O)c4ccccc4)c13)C(=O)N(C1CCCCC1)C2,.,.,.,.,/,/,/
C[C@H]1[C@@H](NC(=O)C2CCC2)CC[C@@]23CCCN2C(=O)CCC[C@@H]13,.,.,.,.,/,/,/
CCOC(=O)[C@]12CCCC=C1N(Cc1ccc(OC)cc1)C(=O)[C@@H]2CC(=O)NCc1ccccc1,.,.,.,.,/,/,/
O=C(CCSc1ccccc1)Nc1nnc(-c2ccccc2)o1,16,.,.,.,.,.,.
COC(=O)c1sccc1NC(=O)Nc1ccccc1C,.,.,.,.,/,/,/
Cc1ccc(CNc2oc(-c3cccs3)nc2C#N)cc1,21,.,.,.,.,.,.
Cc1ccc2nc(-c3ccc(F)cc3)c(Cc3ccsc3)n2c1,.,.,.,.,/,/,/
CCc1ccc(Nc2n[n+](C)c(-c3ccncc3)s2)cc1,42.2,.,.,.,.,.,.
Nc1[nH]c(C(=O)c2ccccc2)c(-c2ccccc2Cl)c1C(=O)NCCc1c[nH]c2ccccc12,.,.,.,.,/,/,/
Cc1ccc(O)c(-c2[nH]ncc2C(=O)c2ccc(Br)cc2)c1,13.6,.,.,.,.,.,.
O=C(NCc1ccc(Cl)cc1)c1ccc(Br)o1,55.8,.,.,.,.,.,.
COc1ccc(CCNCC(O)COc2ccc(Cl)cc2)cc1OC (stereo not drawn),.,.,.,.,/,/,/
O=C(Nc1cccs1)Nc1ccccc1Cl,15,.,.,.,.,.,.
COc1cc(C=O)ccc1OCc1cn(CC(=O)c2ccc(O)cc2)nn1,.,.,.,.,/,/,/
CC1C(=O)N(Cc2cn(Cc3ccco3)nn2)CCS(=O)(=O)N1Cc1ccc(-c2cccnc2)cc1 (stereo not drawn),17,.,.,.,.,.,.
C[C@H](O)[C@@H]1C(=O)N2CCc3c([nH]c4c(-c5ccccc5)cccc34)[C@@H]2C[C@@H]1N(C)C(=O)OCc1ccccc1,.,.,.,.,/,/,/
COc1cccc(/C=N/Nc2cc(Cl)nc(C)n2)c1O,.,.,.,.,/,/,/
